Assay results: ChEMBL document CHEMBL1137716, “Novel modifications in the series of O-(2-phthalimidoethyl)-N-substituted thiocarbamates and their ring-opened congeners as non-nucleoside HIV-1 reverse transcriptase inhibitors” (Eur J Med Chem, 2009)
Active and inactive are the calls of the source. No rule for the calls is given here.

Columns and labels:
[1] = Selectivity index, ratio of CC50 for human MT4 cells to EC50 for HIV1 3B; format: toxicity, cell-based; conditions: read-out: Ratio CC50/EC50
How it was run: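 Ratio of CC50 in mock-infected MT-4 cells to EC50 for protection from HIV-1 cytopathogenicity, both read by MTT method.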

[2] = tested on: Human immunodeficiency virus 1; assay: Antiviral activity against wild type HIV1 3B in human MT4 cells assessed as protection against viral induced cytopathogenicity by MTT assay; format: functional, organism-based; conditions: Human immunodeficiency virus 1, 3B
How it was run: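 MT-4 cells infected with HIV-1; 50% protection from virus-induced cytopathogenicity read by MTT method; EC50 in micromolar; mean of three separate experiments, triplicate samples varying under 10%.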

[3] = tested on: Human immunodeficiency virus 1; assay: Antiviral activity against HIV1 3B Y181C resistant mutant in human MT4 cells assessed as protection against viral induced cytopathogenicity by MTT assay; format: functional, organism-based; conditions: Human immunodeficiency virus 1, 3B
How it was run: (§1)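 MT-4 cells infected with HIV-1 carrying the NNRTI-resistance mutation were assayed for protection from virus-induced cytopathogenicity, read out as cell viability by MTT. EC50 is the compound concentration giving 50% protection. Values are means of three separate experiments, with variation among triplicate samples under 10%. Efavirenz served as the reference.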

[4] = Cytotoxicity against mock-infected human MT4 cells by MTT assay; format: cell-based
How it was run: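 Mock-infected MT-4 cells, tested in parallel with the antiviral assay; viability read by MTT method; CC50 is the concentration lowering viability by 50%; mean of three separate experiments, triplicate variation under 10%.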

[5] = tested on: Human immunodeficiency virus 1; assay: Antiviral activity against HIV1 3B K103R resistant mutant in human MT4 cells assessed as protection against viral induced cytopathogenicity by MTT assay; conditions: Human immunodeficiency virus 1, 3B
[6] = tested on: Human immunodeficiency virus 1; assay: Antiviral activity against HIV1 3B Y181C/K103N double mutant in human MT4 cells assessed as protection against viral induced cytopathogenicity by MTT assay; format: functional, organism-based; how it was run: as §1

| SMILES | selectivity ratio [1] | EC50 [2] [µM] | EC50 [3] [µM] | CC50 [4] [µM] | EC50 [5] [µM] | Activity [6] |
| --- | --- | --- | --- | --- | --- | --- |
| S=C(NCCc1ccccn1)Nc1ccc(Br)cn1 [TROVIRDINE] | 3000 | 0.02 | 15 |  |  |  |
| C[C@H](COC(=S)Nc1ccc(Cl)cc1)N1C(=O)c2ccccc2C1=O | 4800 | 0.01 | 1.3 | 48 | 4.8 | inactive |
| Cc1ccc(NC(=S)OCC(C)N2C(=O)c3ccc(C)cc3C2=O)cc1 (racemic) | 410 | 0.1 | 12 | 41 |  | inactive |
| Cc1ccc(NC(=S)OC[C@@H](C)N2C(=O)c3ccccc3C2=O)cc1 | 1090 | 0.07 | 9 | 76 |  | inactive |
| CCc1ccc(NC(=S)OCCN2C(=O)c3ccc(C)cc3C2=O)cc1 | 2150 | 0.02 | 16 | 43 |  | inactive |
| Cc1ccc2c(c1)C(=O)N(CCOC(=S)Nc1ccc(F)cc1)C2=O | 3330 | 0.03 | 68 | 100 |  | inactive |
| O=C1c2ccccc2C(=O)N1CCOC(=S)Nc1ccc(Cl)c([N+](=O)[O-])c1 | > 2000 | 0.05 | 2.8 | > 100 |  | inactive |
| C[C@H](COC(=S)Nc1ccc(Cl)cc1)NC(=O)c1ccccc1C(=O)O | > 333 | 0.3 | 18 | > 100 |  | inactive |
| Cc1ccc2c(c1)C(=O)N(CCOC(=S)Nc1ccc(I)cc1)C2=O | 8900 | 0.01 | 9 | 89 |  | inactive |
| Cc1ccc2c(c1)C(=O)N(C(C)COC(=S)Nc1ccc(Cl)cc1)C2=O (racemic) | 567 | 0.06 | 4 | 34 |  | inactive |
| O=C1Nc2ccc(Cl)cc2[C@@](C#CC2CC2)(C(F)(F)F)O1 [EFAVIRENZ] |  |  | 0.02 |  |  |  |
| Cc1ccc2c(c1)C(=O)N(CCOC(=S)Nc1ccc(C#N)cc1)C2=O | 5700 | 0.01 | 4.5 | 57 |  | inactive |
| O=C(O)c1ccccc1C(=O)NCCOC(=S)Nc1c(F)cc(F)cc1F | > 13.9 | 7.2 |  | > 100 |  | inactive |
| Cc1ccc2c(c1)C(=O)N(CCOC(=S)Nc1ccc(C)c(Cl)c1)C2=O | 165 | 0.4 |  | 66 |  | inactive |
| COc1ccc(NC(=S)OCCN2C(=O)c3ccc(C)cc3C2=O)cc1 | > 3330 | 0.03 | 44 | > 100 |  | inactive |
| O=C1c2ccccc2C(=O)N1CCOC(=S)NCCc1ccccc1 | > 10.9 | 9.2 |  | > 100 |  | inactive |
| O=C(O)c1ccccc1C(=O)NCCOC(=S)Nc1ccc(Cl)c(Cl)c1Cl | > 2.3 | 44 |  | > 100 |  | inactive |
| Cc1ccc2c(c1)C(=O)N(CCOC(=S)Nc1ccc(Cl)c(Cl)c1)C2=O | 250 | 0.2 |  | 50 |  | inactive |
| CCCCNC(=S)OCCN1C(=O)c2ccccc2C1=O | > 13.9 | 7.2 |  | > 100 |  | inactive |
| Cc1ccc2c(c1)C(=O)N(CCOC(=S)Nc1ccc(Br)cc1)C2=O | 7380 | 0.008 |  | 59 |  | inactive |
| O=C(O)c1ccccc1C(=O)NCCOC(=S)Nc1c(F)cccc1F | > 2.2 | 45 |  | > 100 |  | inactive |
| Cc1ccc2c(c1)C(=O)N(CCOC(=S)Nc1ccc(Cl)c(C(F)(F)F)c1)C2=O | 17.9 | 2.4 |  | 43 |  | inactive |
| Cc1ccc(NC(=S)OCCN2C(=O)c3ccc(C(C)(C)C)cc3C2=O)cc1 | 28 | 1.5 |  | 42 |  | inactive |
| Cc1ccc2c(c1)C(=O)N(CCOC(=S)Nc1ccc(Cl)c([N+](=O)[O-])c1)C2=O | > 2000 | 0.05 | 30 | > 100 |  | inactive |
| O=C1c2ccccc2C(=O)N1CCOC(=S)NCC1CCCCC1 | > 91 | 1.1 |  | > 100 |  | inactive |
